According to article PMC8799559 (Advances in Therapy, 2021):

Experiments:
[1] = legacy model, 50 subjects receiving venetoclax + R ref 13; cited from earlier work
[2] = phase 3 MURANO study, R/R CLL ref 19; cited from earlier work
[3] = Population pharmacokinetics; format: in vivo, human
Procedure, shortened: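 Plasma drug measured by validated LC-MS/MS; LLOQ 2.08 or 2.18 ng/mL. Intensive sampling on cycle 1 day 4 and cycle 2 day 1, pre-dose to 8 h post-dose, plus pre-dose samples on cycle 1 day 8 and cycle 2 day 10. Prior model built on 505 subjects from eight studies applied by nonlinear mixed-effects (FOCEI). Checked by diagnostic plots, VPCs and NPDE.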

[4] = fixed at legacy model estimate ref 13, cited from earlier work
[5] = test system: circulating lymphocyte counts; conditions: cited from earlier work
tumor size = conditions: cited from earlier work
1L DLBCL = format: in vivo, human; conditions: all-comers and BCL-2-IHC-positive subpopulations, logistic regression
Procedure, shortened: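 Phase 2 1L DLBCL patients (n = 199) given 800 mg test compound on a 10/21-day schedule with R-CHOP. PET-CT complete response assessed at the end-of-treatment visit, 6–8 weeks from day 1 of the last cycle. Logistic regression (logit link) on nominal AUCss; α = 0.05 for the exposure coefficient. Covariates added by forward stepwise selection at α = 0.01.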

[6] = food effect on relative bioavailability

## CC1(C)CCC(CN2CCN(c3ccc(C(=O)NS(=O)(=O)c4ccc(NCC5CCOCC5)c([N+](=O)[O-])c4)c(Oc4cnc5[nH]ccc5c4)c3)CC2)=C(c2ccc(Cl)cc2)C1 [venetoclax]
[1]
  Increase of venetoclax CL/F by concomitant R administration: 1.21 fold
[2]
  Increase in CL/F for venetoclax when co-administered with R: 7%
[3]; human, plasma, oral
  half-life: 25.2 h
[3]; multiplicative CAVALLI study effect relative to legacy model
  θV2/F,GO27878 (study effect on V2/F): 2.33
[4]; covariate effect on CL/F
  θCL/F, moderate CYP3A inhibitor: 0.84
  θCL/F, strong CYP3A inhibitor: 0.18
  θCL/F,OATP1B3 inhibitor: 0.85
[4]; covariate effect on V2/F
  θV2/F, CLL/SLL/NHL: 1.71
  θV2/F,SEX=female: 0.68
[4]; final PopPK model
  CL/F: 447 L/day
  Q/F: 97.2 L/day
  V2/F: 118 L
  V3/F: 119 L
[4]; first-order absorption rate constant
  ka: 3.72 day⁻¹
[4]; [6]
  θF1,FOOD=fasting: 0.34
  θF1,FOOD=fed: 1.23
  θF1,FOOD=high fat: 1.43
  θF1,FOOD=moderate fat: 1.31
[4]; inter-individual variability
  Variability (CV) of CL/F: CV = 39.1%
  Variability (CV) of F1: CV = 31.2%
  Variability (CV) of V2/F: CV = 45.3%
[4]; inter-individual variance
  ω^2CL/F: 0.15
  ω^2F1: 0.10
  ω^2V2/F: 0.21
[4]; residual variance, additive
  σ^2add: 3.07 × 10^–7
[4]; residual variance, proportional
  σ^2prop: 0.22
[5]
  EC50 for circulating lymphocyte counts: 0.00863 µg/mL
Tumor size
  EC50 for tumor size: 0.146 µg/mL
1L DLBCL
  Association between venetoclax AUCss nominal and PET-CR rates: No clear association
